Laboratory results from ChEMBL document CHEMBL1165969, “Synthesis and cytotoxicity of novel indirubin-5-carboxamides” (Bioorg Med Chem, 2010).
In brackets after ≈: the same amount, converted by molar mass.

Columns and labels:
[1] = molecular target: Ribosomal protein S6 kinase beta-1 (Homo sapiens) (UniProt P23443); experiment: Inhibition of p70S6K1 assessed as residual activity at 1 uM after 80 mins by microplate scintillation counting
Outline: (§1)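 Kinase profiling was outsourced to a contract laboratory as a panel of 30 protein kinases. Each compound was tested at two concentrations, and residual kinase activity was recorded.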

[2] = molecular target: Cyclin-dependent kinase 2/cyclin E1 (Homo sapiens) (UniProt P24864+P24941); experiment: Inhibition of CDK2/Cyclin E assessed as residual activity at 10 uM after 80 mins by microplate scintillation counting; type: protein-complex assay
[3] = molecular target: Ribosomal protein S6 kinase beta-1 (Homo sapiens) (UniProt P23443); experiment: Inhibition of p70S6K1 assessed as residual activity at 10 uM after 80 mins by microplate scintillation counting; outline: as §1
[4] = molecular target: Serine/threonine-protein kinase B-raf (Homo sapiens) (UniProt P15056); experiment: Inhibition of B-Raf assessed as residual activity at 1 uM after 80 mins by microplate scintillation counting
[5] = molecular target: Receptor-type tyrosine-protein kinase FLT3 (Homo sapiens) (UniProt P36888); experiment: Inhibition of FLT3 assessed as residual activity at 10 uM after 80 mins by microplate scintillation counting
Sequence of Receptor-type tyrosine-protein kinase FLT3 (Homo sapiens) (P36888 whole entry): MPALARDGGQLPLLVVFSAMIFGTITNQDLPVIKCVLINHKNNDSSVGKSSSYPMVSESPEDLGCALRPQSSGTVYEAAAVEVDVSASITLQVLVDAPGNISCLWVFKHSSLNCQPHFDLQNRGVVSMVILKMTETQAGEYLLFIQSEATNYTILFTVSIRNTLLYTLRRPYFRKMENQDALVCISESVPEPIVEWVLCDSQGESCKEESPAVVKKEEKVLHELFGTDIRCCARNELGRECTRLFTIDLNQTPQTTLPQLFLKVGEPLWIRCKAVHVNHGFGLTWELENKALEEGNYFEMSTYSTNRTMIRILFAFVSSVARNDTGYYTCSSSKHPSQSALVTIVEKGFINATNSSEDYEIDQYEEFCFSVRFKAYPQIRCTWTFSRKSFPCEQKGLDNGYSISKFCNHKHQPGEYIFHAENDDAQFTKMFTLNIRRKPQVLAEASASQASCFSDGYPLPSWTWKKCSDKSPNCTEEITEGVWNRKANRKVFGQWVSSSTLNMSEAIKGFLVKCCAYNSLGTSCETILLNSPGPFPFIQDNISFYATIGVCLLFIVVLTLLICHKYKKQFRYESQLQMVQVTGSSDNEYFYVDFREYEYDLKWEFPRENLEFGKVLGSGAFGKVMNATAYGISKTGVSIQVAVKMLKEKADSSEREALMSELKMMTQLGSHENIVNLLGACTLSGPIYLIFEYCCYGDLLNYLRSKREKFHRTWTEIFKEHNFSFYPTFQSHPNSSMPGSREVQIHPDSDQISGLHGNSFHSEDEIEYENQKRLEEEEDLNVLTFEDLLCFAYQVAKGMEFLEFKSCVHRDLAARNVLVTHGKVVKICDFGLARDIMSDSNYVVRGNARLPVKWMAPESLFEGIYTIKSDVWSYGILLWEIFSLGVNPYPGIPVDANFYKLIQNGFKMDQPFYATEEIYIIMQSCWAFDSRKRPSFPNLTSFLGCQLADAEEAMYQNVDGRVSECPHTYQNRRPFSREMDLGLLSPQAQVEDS

[6] = molecular target: Vascular endothelial growth factor receptor 3 (Homo sapiens) (UniProt P35916); experiment: Inhibition of VEGFR3 assessed as residual activity at 1 uM after 80 mins by microplate scintillation counting; outline: as §1
[7] = molecular target: Tyrosine-protein kinase Fgr (Homo sapiens) (UniProt P09769); experiment: Inhibition of FGR assessed as residual activity at 1 uM after 80 mins by microplate scintillation counting
Sequence of Tyrosine-protein kinase Fgr (Homo sapiens) (P09769 2-529 limits assumed): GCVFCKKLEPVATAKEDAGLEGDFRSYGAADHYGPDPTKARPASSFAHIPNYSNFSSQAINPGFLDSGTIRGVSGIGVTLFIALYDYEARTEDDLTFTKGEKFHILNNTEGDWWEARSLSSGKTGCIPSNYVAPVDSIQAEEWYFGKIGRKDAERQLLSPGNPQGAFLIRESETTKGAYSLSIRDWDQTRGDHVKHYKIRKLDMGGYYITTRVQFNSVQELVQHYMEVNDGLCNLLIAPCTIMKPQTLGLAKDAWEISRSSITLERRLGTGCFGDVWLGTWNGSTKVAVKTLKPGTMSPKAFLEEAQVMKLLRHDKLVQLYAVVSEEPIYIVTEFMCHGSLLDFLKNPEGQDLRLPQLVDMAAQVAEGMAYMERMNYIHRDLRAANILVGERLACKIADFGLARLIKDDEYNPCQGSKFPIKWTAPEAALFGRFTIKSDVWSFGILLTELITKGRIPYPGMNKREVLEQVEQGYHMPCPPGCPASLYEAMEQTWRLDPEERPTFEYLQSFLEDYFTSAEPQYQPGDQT

[8] = molecular target: T1, Glycogen synthase kinase-3 beta (Homo sapiens, UniProt P49841); experiment: Inhibition of GSK3-beta assessed as residual activity at 1 uM after 80 mins by microplate scintillation counting
T1 sequence (P49841 whole entry, looked up): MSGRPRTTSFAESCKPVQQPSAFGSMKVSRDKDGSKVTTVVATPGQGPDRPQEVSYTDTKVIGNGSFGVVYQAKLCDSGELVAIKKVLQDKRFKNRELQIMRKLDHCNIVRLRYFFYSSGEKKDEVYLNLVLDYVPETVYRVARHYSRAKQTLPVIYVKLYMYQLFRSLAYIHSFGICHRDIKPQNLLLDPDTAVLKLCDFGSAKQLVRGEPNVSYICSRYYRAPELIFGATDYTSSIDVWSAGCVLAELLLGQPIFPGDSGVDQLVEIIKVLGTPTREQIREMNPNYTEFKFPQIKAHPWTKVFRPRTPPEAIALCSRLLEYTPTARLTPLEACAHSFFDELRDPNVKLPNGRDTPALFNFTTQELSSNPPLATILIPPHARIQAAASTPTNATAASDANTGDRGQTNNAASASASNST

[9] = molecular target: Focal adhesion kinase 1 (Homo sapiens) (UniProt Q05397); experiment: Inhibition of FAK assessed as residual activity at 1 uM after 80 mins by microplate scintillation counting
[10] = molecular target: Tyrosine-protein kinase ABL1 (Homo sapiens) (UniProt P00519); experiment: Inhibition of ABL1 assessed as residual activity at 1 uM after 80 mins by microplate scintillation counting
Sequence of Tyrosine-protein kinase ABL1 (Homo sapiens) (P00519 whole entry): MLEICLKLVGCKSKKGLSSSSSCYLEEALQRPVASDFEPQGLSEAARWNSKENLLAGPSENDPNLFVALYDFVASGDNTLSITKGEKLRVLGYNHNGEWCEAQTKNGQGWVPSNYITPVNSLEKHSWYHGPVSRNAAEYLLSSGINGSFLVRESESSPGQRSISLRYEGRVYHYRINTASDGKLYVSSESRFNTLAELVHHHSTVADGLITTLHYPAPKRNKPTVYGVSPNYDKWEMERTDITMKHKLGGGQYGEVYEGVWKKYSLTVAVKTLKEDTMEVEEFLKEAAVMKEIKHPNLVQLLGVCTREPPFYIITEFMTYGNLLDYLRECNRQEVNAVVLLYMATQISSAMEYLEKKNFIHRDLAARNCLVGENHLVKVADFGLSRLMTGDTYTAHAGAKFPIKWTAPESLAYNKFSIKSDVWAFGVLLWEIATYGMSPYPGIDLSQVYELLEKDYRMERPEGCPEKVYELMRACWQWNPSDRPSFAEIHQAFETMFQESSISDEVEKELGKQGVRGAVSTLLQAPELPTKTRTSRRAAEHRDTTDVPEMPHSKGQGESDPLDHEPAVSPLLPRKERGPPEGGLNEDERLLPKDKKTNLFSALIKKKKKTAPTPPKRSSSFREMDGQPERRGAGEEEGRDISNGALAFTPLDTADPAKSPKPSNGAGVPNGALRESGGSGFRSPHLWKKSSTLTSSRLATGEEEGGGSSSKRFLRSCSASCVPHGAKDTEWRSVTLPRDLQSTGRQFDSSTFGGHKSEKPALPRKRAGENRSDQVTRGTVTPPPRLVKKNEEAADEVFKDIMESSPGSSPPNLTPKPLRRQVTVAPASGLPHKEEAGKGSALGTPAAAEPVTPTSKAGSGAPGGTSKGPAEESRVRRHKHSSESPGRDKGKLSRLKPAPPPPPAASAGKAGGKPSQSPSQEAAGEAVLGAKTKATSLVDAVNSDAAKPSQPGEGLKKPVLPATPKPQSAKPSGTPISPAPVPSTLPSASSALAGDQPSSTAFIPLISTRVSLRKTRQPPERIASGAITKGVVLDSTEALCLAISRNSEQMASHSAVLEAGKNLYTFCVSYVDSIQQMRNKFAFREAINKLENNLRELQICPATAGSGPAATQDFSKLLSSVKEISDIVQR

[11] = molecular target: Mast/stem cell growth factor receptor Kit (Homo sapiens) (UniProt P10721); experiment: Inhibition of KIT assessed as residual activity at 1 uM after 80 mins by microplate scintillation counting
[12] = molecular target: Proto-oncogene tyrosine-protein kinase receptor Ret (Homo sapiens) (UniProt P07949); experiment: Inhibition of RET assessed as residual activity at 1 uM after 80 mins by microplate scintillation counting; outline: as §1
[13] = molecular target: Proto-oncogene tyrosine-protein kinase receptor Ret (Homo sapiens) (UniProt P07949); experiment: Inhibition of RET assessed as residual activity at 10 uM after 80 mins by microplate scintillation counting; outline: as §1
[14] = molecular target: Receptor tyrosine-protein kinase erbB-2 (Homo sapiens) (UniProt P04626); experiment: Inhibition of ERBB2 assessed as residual activity at 1 uM after 80 mins by microplate scintillation counting
[15] = molecular target: Serine/threonine-protein kinase Chk2 (Homo sapiens) (UniProt O96017); experiment: Inhibition of CHK2 assessed as residual activity at 1 uM after 80 mins by microplate scintillation counting
[16] = molecular target: T2, Cyclin-dependent kinase 5/CDK5 activator 1 (Homo sapiens) (UniProt Q00535+Q15078); experiment: Inhibition of CDK5/p35 assessed as residual activity at 1 uM after 80 mins by microplate scintillation counting; type: protein-complex assay
T2 sequence (Q00535 whole entry): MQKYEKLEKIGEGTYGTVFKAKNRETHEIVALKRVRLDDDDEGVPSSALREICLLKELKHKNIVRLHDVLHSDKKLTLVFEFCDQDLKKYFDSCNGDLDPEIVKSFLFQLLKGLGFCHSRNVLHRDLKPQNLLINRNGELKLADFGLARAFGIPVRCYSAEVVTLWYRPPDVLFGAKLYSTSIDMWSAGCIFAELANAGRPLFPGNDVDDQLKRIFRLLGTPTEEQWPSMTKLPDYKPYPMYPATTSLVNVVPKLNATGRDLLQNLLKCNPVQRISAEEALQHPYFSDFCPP
T2 sequence (Q15078 99-307 partner limits assumed): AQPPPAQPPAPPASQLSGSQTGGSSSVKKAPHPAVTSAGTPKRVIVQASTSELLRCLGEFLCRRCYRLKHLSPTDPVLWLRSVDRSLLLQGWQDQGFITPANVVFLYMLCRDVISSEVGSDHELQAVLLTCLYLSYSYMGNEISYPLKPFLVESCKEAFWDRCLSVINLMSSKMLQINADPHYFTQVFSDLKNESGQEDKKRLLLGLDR

[17] = molecular target: T1, Glycogen synthase kinase-3 beta; experiment: Inhibition of GSK3-beta assessed as residual activity at 10 uM after 80 mins by microplate scintillation counting
[18] = molecular target: Cyclin-dependent kinase 1/cyclin B1 (Homo sapiens) (UniProt P06493+P14635); experiment: Inhibition of CDK1/Cyclin B1 assessed as residual activity at 1 uM after 80 mins by microplate scintillation counting; type: protein-complex assay
[19] = molecular target: Focal adhesion kinase 1 (Homo sapiens) (UniProt Q05397); experiment: Inhibition of FAK assessed as residual activity at 10 uM after 80 mins by microplate scintillation counting
[20] = molecular target: T2, Cyclin-dependent kinase 5/CDK5 activator 1 (Homo sapiens); experiment: Inhibition of CDK5/p35 assessed as residual activity at 10 uM after 80 mins by microplate scintillation counting; type: protein-complex assay
[21] = molecular target: Receptor-type tyrosine-protein kinase FLT3 (Homo sapiens) (UniProt P36888); experiment: Inhibition of FLT3 assessed as residual activity at 1 uM after 80 mins by microplate scintillation counting
[22] = molecular target: Tyrosine-protein kinase ABL1 (Homo sapiens) (UniProt P00519); experiment: Inhibition of ABL1 assessed as residual activity at 10 uM after 80 mins by microplate scintillation counting
[23] = molecular target: Muscle, skeletal receptor tyrosine-protein kinase (Homo sapiens) (UniProt O15146); experiment: Inhibition of MUSK assessed as residual activity at 10 uM after 80 mins by microplate scintillation counting
Sequence of Muscle, skeletal receptor tyrosine-protein kinase (Homo sapiens) (O15146 whole entry): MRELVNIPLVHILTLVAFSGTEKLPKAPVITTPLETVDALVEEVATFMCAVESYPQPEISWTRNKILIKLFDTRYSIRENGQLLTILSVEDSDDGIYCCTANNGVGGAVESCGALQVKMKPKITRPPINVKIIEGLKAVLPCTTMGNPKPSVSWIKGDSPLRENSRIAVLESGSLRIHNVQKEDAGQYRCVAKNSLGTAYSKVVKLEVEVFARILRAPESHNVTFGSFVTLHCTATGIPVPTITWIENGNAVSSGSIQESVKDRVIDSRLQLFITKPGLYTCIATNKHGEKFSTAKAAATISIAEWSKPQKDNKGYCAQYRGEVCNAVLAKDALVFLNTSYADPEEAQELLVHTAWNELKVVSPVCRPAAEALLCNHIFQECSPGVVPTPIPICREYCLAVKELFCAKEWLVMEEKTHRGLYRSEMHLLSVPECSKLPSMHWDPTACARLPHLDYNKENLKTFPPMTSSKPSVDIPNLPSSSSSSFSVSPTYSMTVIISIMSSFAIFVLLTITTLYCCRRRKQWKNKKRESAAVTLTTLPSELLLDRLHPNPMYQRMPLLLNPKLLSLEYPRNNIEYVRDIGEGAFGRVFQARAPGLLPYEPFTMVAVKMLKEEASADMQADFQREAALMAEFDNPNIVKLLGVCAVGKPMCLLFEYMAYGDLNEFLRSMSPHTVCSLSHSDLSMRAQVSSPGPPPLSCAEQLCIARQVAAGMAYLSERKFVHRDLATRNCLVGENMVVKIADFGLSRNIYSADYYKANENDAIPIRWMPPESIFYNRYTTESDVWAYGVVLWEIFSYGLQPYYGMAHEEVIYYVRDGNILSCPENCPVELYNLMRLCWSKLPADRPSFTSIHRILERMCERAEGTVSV

[24] = molecular target: Cyclin-dependent kinase 2/cyclin A (Homo sapiens) (UniProt P24941+P20248+P78396); experiment: Inhibition of CDK2/Cyclin A assessed as residual activity at 10 uM after 80 mins by microplate scintillation counting; type: protein-complex assay
[25] = molecular target: Fibroblast growth factor receptor 1 (Homo sapiens) (UniProt P11362); experiment: Inhibition of FGFR1 assessed as residual activity at 1 uM after 80 mins by microplate scintillation counting
[26] = molecular target: Muscle, skeletal receptor tyrosine-protein kinase (Homo sapiens) (UniProt O15146); experiment: Inhibition of MUSK assessed as residual activity at 1 uM after 80 mins by microplate scintillation counting
[27] = Solubility in water by spectrophotometry; type: physicochemical

Sequence of Ribosomal protein S6 kinase beta-1 (Homo sapiens) (P23443 whole entry, looked up): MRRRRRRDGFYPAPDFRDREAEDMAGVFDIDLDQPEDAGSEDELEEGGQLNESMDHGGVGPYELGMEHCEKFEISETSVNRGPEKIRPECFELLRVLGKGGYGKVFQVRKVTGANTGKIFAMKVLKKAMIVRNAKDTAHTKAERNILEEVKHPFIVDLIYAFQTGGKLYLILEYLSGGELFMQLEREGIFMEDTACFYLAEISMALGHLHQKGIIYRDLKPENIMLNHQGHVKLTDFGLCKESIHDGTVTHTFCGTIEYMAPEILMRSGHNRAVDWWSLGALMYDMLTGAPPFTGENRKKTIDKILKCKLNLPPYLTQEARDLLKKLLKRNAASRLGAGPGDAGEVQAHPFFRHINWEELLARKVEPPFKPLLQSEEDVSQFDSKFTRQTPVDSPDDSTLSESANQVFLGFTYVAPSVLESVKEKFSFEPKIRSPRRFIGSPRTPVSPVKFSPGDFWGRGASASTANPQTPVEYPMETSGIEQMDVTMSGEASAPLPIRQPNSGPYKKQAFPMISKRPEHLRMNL

- Activity [1]: 94%
- Activity [2]: 14%
- Activity [3]: 48%
- Activity [4]: 103%
- Activity [5]: 11%
- Activity [6]: 99%
- Activity [7]: 99%
- Activity [8]: 27%
- Activity [9]: 103%
- Activity [10]: 88%
- Activity [11]: 98%
- Activity [12]: 78%
- Activity [13]: 58%
- Activity [14]: 99%
- Activity [15]: 90%
- Activity [16]: 53%
- Activity [17]: 6%
- Activity [18]: 79%
- Activity [19]: 92%
- Activity [20]: 16%
- Activity [21]: 67%
- Activity [22]: 26%
- Activity [23]: 31%
- Activity [24]: 20%
- Activity [25]: 88%
- Activity [26]: 81%
- solubility [27]: 520 µg/mL (≈ 1080 µM)
SMILES: CN1CCN(c2ccc(NC(=O)c3ccc4c(c3)/C(=C3/Nc5ccccc5C3=O)C(=O)N4)cc2)CC1
